The values that follow come from ChEMBL document CHEMBL4261579, “β-amino alcohols and their respective 2-phenyl-N-alkyl aziridines as potential DNA minor groove binders” (Eur J Med Chem, 2018).

The subject of data set [1] is MDA-MB-231. The data set is described as follows: Antiproliferative activity against human MDA-MB-231 cells after 48 hrs by MTT assay. In kind it is functional, cell-based. To be noted: MDA-MB-231, 48 h. In outline: (§1)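 MCF-10, MCF-7 or MDA-MB-231 cells, 5.0×10^5 cells seeded and grown 24 h, then exposed 48 h at 37°C to serial dilutions from 500 to 3.9 μM (DMSO 0,5%). Read-out by MTT (2.0 mg/mL in PBS), formazan dissolved in DMSO, absorbance at 570 nm. Viability is given as % of untreated cells, with IC50 from curve fitting. Mean of triplicates.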

Data set [2] is described as follows: Antiproliferative activity against human MCF10 cells after 48 hrs by MTT assay. In kind it is cell-based. The gist of the method: as §1
Data set [3] is described as follows: Selectivity index, ratio of CC50 for human MCF10 cells to IC50 for human MDA-MB-231 cells. In kind it is toxicity. As to conditions: MCF10 cells versus MDA-MB-231 cells, read-out: Ratio CC50/IC50.
The next data set concerns MCF7. The data set is described as follows: Antiproliferative activity against human MCF7 cells after 48 hrs by MTT assay. In kind it is functional, cell-based. As to conditions: MCF7, 48 h. The gist of the method: as §1
On the technique in general: Tetrazolium assays rely on reduction of a dye to a coloured formazan, in cell work by metabolically active cells.

Data set [4] is described as follows: Selectivity index, ratio of CC50 for human MCF10 cells to IC50 for human MCF7 cells. In kind it is toxicity. To be noted: MCF10 cells versus MCF7 cells, read-out: Ratio CC50/IC50.
A further data set concerns Calf thymus DNA. In words: Binding affinity to calf thymus DNA at 10^-6 mol/L after 5 mins by UV/Visible spectrophotometric method. In kind it is nucleic-acid assay. As to conditions: Bos taurus. In outline: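 Calf-thymus DNA dissolved in Tris buffer (5 mM Tris-HCl, 50 mM NaCl, pH 7.4), stirred about 12 h, A260/A280 1.86, quantified at 260 nm (ε 6600 M⁻¹ cm⁻¹). Kb was taken from a Benesi-Hildebrand fit.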

For data set [5], the system named is MDA-MB-231. The data set is described as follows: Induction of apoptosis in human MDA-MB-231 cells assessed as late apoptotic cells after 48 hrs by Annexin V/FITC-propidium iodide staining-based flow cytometric analysis (reference value: 10.7%).
Data set [6] has as its system MDA-MB-231. The data set is described as follows: Induction of apoptosis in human MDA-MB-231 cells assessed as necrotic cells after 48 hrs by Annexin V/FITC-propidium iodide staining-based flow cytometric analysis (reference value: 7.2%).
The test system of data set [7] is MDA-MB-231. The data set is described as follows: Induction of apoptosis in human MDA-MB-231 cells assessed as early apoptotic cells after 48 hrs by Annexin V/FITC-propidium iodide staining-based flow cytometric analysis (reference value: 9.0%). (In general: In flow cytometry, cells or beads pass a laser one at a time.)

Regarding `OC(CNCCCCc1ccccc1)c1ccccc1` (stereo unspecified), the figures for the IC50 with MDA-MB-231 [1] and with MCF7 were 50.8 µM and 37.2 µM, respectively. Also, the CC50 (commonly the concentration at which the toxic effect on the cells reaches its halfway point) at 48 h in [2] was found to be 107 µM. Also, the figures for the selectivity ratio in data set [3] and in [4] were 2.11 and 2.88, respectively. Further, the Kb in the data set with Calf thymus DNA is 1.59 ×10⁵ /M.
Regarding `OC(CNCc1ccccc1)c1ccccc1` (stereo unspecified), the values for the IC50 in the data set on MDA-MB-231 [1] and in the data set on MCF7 were 225 µM and 210 µM, respectively. In addition, in data set [2], the CC50 at 48 h was 202 µM. Besides, the selectivity ratio worked out at 0.89 in data set [3] and 0.96 in data set [4].
Consider `OC(CNCCCc1ccccc1)c1ccccc1` (stereo unspecified), for which the IC50 (usually the concentration at which inhibition is half-maximal) with MDA-MB-231 [1] turned out to be 102 µM; with MCF7 it was 96.4 µM. This compound also had a CC50 at 48 h in [2] of 196 µM. Besides, the selectivity ratio in data set [3] was found to be 1.92; in data set [4], 2.02.
The corresponding values for `c1ccc(CCN2CC2c2ccccc2)cc1` (stereo unspecified) are 19 µM, 170 µM, 37.6 µM, 1.97 and 0.2.
With `CCCCNCC(O)c1ccccc1` (stereo unspecified), the IC50 was 259 µM in the data set with MDA-MB-231 [1] and 280 µM with MCF7. The same compound had a CC50 at 48 h in data set [2] of 188 µM. The selectivity ratio in data set [3] was 0.72; in [4], 0.67.
As to `OC(CNCc1ccccc1)c1ccc(Br)cc1` (stereo unspecified), the IC50 with MDA-MB-231 [1] amounted to 73.9 µM; in the data set with MCF7, 53 µM. In [2], this compound showed a CC50 at 48 h of 116 µM. In addition, the selectivity ratio in data set [3] was determined as 1.56; in data set [4] it was 2.18.
Consider `c1ccc(CN2CC2c2ccccc2)cc1` (stereo unspecified), for which the IC50 worked out at 40.4 µM in the data set on MDA-MB-231 [1] and 27.8 µM in the data set on MCF7. Besides, it took 41 µM to reach half-maximal cytotoxicity in data set [2] (CC50 at 48 h). Further, the selectivity ratio in [3] stood at 1.01; in data set [4] it was 1.47.
Take `c1ccc(CCCN2CC2c2ccccc2)cc1` (stereo unspecified): the values for the IC50 with MDA-MB-231 [1] and with MCF7 were 19.9 µM and 24.5 µM, respectively. This compound gave a CC50 at 48 h in data set [2] of 35.4 µM. Further, the selectivity ratio in data set [3] turned out to be 1.77; in [4], 1.44.
As for `c1ccc(CCCCN2CC2c2ccccc2)cc1` (stereo unspecified), the values for the IC50 with MDA-MB-231 [1] and in the data set with MCF7 were 11.1 µM and 24.7 µM, respectively. Moreover, the CC50 at 48 h in data set [2] worked out at 43.3 µM. Further, the values for the Activity with MDA-MB-231 [5] and with MDA-MB-231 [6] were 40% and 3.3%, respectively. The selectivity ratio turned out to be 4.08 in data set [3] and 1.83 in data set [4].
For `OC(CNCCc1ccccc1)c1ccccc1` (stereo unspecified), the values for the IC50 with MDA-MB-231 [1] and with MCF7 were 190 µM and 318 µM, respectively. In data set [2], this compound gave a CC50 at 48 h of 198 µM. The selectivity ratio is 1.04 in [3] and 0.62 in [4].
The corresponding values for `OC(CNc1ccccc1)c1ccccc1` (stereo unspecified) are 237 µM, 236 µM, 316 µM, 1.33 and 1.33.
For the compound `OC(CNCCCCc1ccccc1)c1ccc(Br)cc1` (stereo unspecified), the IC50 with MDA-MB-231 [1] amounted to 22.7 µM; in the data set with MCF7, 14.5 µM. The compound further yielded a CC50 at 48 h in data set [2] of 58.5 µM. The Activity in the data set with MDA-MB-231 [5] is 56.8%; in the data set with MDA-MB-231 [6], 6.7%; in the data set on MDA-MB-231 [7], 33.6%. For the same compound, the selectivity ratio was 2.57 in [3] and 4.04 in data set [4].
